Reference: ChEMBL document CHEMBL1124072, “1,2,4-Trioxanes as potential antimalarial agents” (J Med Chem, 1988)
In brackets after ≈: the same amount, converted by molar mass.

Tested on: Plasmodium falciparum
Assay: In vitro EC50 against chloroquine susceptible Plasmodium falciparum by [3H]hypoxanthine incorporation
Assay type: functional, organism-based
Summary of the method: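 Chloroquine-susceptible P. falciparum cultured in vitro and tested by the Desjardins method. Inhibition of parasite [3H]hypoxanthine uptake is the read-out. The value is the concentration (ng/mL) giving 50% inhibition of uptake.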

| SMILES | IC50 |
| --- | --- |
| CC1(C)CCC[C@@]2(C)O[C@]3(C)CC[C@]12OO3 | 1.35 µg/mL (≈ 5.97 µM) |
| COC(=O)C[C@@]12CC[C@]3(OO1)C(C)(C)CCC[C@@]3(C)O2 | 0.083 µg/mL (≈ 0.292 µM) |
| C[C@@H](O)C[C@@]12CC[C@]3(OO1)C(C)(C)CCC[C@@]3(C)O2 | 0.389 µg/mL (≈ 1.44 µM) |
| CC(C[C@@]12CC[C@]3(OO1)C(C)(C)CCC[C@@]3(C)O2)OC(=O)c1ccccc1 (stereo partly specified) | 0.0239 µg/mL (≈ 0.0638 µM) |
| CC1(C)CCC[C@@]2(C)O[C@]3(C)C=C[C@]12OO3 | > 1.2 µg/mL |
| CC(C[C@@]12C=C[C@]3(OO1)C(C)(C)CCC[C@@]3(C)O2)OC(=O)c1ccccc1 (stereo partly specified) | 0.733 µg/mL (≈ 1.97 µM) |
| COC(=O)C[C@@]12C=C[C@]3(OO1)C(C)(C)CCC[C@@]3(C)O2 | 0.096 µg/mL (≈ 0.34 µM) |
| C[C@H](C[C@@]12CC[C@]3(OO1)C(C)(C)CCC[C@@]3(C)O2)OC(=O)c1ccccc1 | 1.12 µg/mL (≈ 2.99 µM) |
| C[C@@H](O)C[C@@]12C=C[C@]3(OO1)C(C)(C)CCC[C@@]3(C)O2 | 4.93 µg/mL (≈ 18.4 µM) |
| C[C@@H]1CC[C@H]2[C@@H](C)C(=O)O[C@@H]3O[C@@]4(C)CC[C@@H]1[C@]32OO4 [ARTEMISININ] | 0.00113 µg/mL (≈ 0.004 µM) |
| C[C@H](C[C@@]12C=C[C@]3(OO1)C(C)(C)CCC[C@@]3(C)O2)OC(=O)c1ccccc1 | 0.789 µg/mL (≈ 2.12 µM) |
